Measured values of several laboratories.
Each line is one published result; the experiments were not run side by side.
PIK3CA E542K: Phosphatidylinositol 4,5-bisphosphate 3-kinase catalytic subunit alpha isoform (PIK3CA, Homo sapiens, UniProt P42336, E542K)
PIK3CA: Phosphatidylinositol 4,5-bisphosphate 3-kinase catalytic subunit alpha isoform (PIK3CA, Homo sapiens, UniProt P42336)

SMILES | target | test | conditions | quantity | value
C1=C/COCc2cc(ccc2OCCN2CCCC2)Nc2nccc(n2)-c2cccc(c2)COC/1 | PIK3CA E542K | binding | 0.1 µM | remaining binding | 68%
CC#CC(=O)N1CCC[C@H]1c1nc(-c2ccc(C(=O)Nc3ccccn3)cc2)c2c(N)nccn12 | Phosphatidylinositol 4,5-bisphosphate 3-kinase catalytic subunit alpha isoform (PIK3CA, Homo sapiens, UniProt P42336, C420R) | enzyme activity, inhibitor | 1 µM | inhibition | 17%
CC(C)S(=O)(=O)c1ccc2nccc(Nc3ccc4sc(C5CCCC5)nc4c3)c2c1 | Phosphatidylinositol 4,5-bisphosphate 3-kinase catalytic subunit alpha isoform, with p85 (PIK3CA, Homo sapiens, UniProt P42336) | enzyme activity, inhibitor | 1 µM | activity vs control | 98.5%
N#Cc1ccc(NC(=O)Nc2ccccc2)cc1 | PIK3CA | cell-free assay, competition with immobilised ligand | 25 µM | remaining binding | 92%
CCCCC(=O)Nc1ccc(-c2ccc3ncn(CCC)c(=O)c3c2)cn1 | PIK3CA E542K | binding, competition with immobilised ligand | 0.5 µM | remaining binding | 96%
CO[C@@H]1[C@H](N(C)C(=O)c2ccccc2)C[C@H]2O[C@]1(C)n1c3ccccc3c3c4c(c5c6ccccc6n2c5c31)C(=O)NC4 | Phosphatidylinositol 4,5-bisphosphate 3-kinase catalytic subunit alpha isoform (PIK3CA, Homo sapiens, UniProt P42336, M1043I) | enzyme activity, inhibitor | 1 µM | inhibition | 1%
Cc1ccc(NC(=O)c2ccnc(C(F)(F)F)c2)cc1-c1cc(OCCO)nc(N2CCOCC2)c1 | Phosphatidylinositol 4,5-bisphosphate 3-kinase catalytic subunit alpha isoform (PIK3CA, Homo sapiens, UniProt P42336, H1047L) | binding | 1 µM | remaining binding | 98%
C#Cc1cnc(Nc2ccnc(CO)c2)nc1Nc1ccccc1S(C)(=O)=NC#N (stereo not drawn) | PIK3CA | cell-free assay | 1 µM | remaining signal | 100%
COc1ccc2[nH]c3c4[nH]c5ccc(OC)cc5c4c4c(c3c2c1)C(=O)NC4=O | PIK3CA | binding | 1 µM | remaining binding | 91%
C=CC(=O)N1CCC[C@@H](n2nc(-c3ccc(Oc4ccccc4)cc3)c3c(N)ncnc32)C1 | Phosphatidylinositol 4,5-bisphosphate 3-kinase catalytic subunit alpha isoform (PIK3CA, Homo sapiens, UniProt P42336, I800L) | enzyme activity, inhibitor | 1 µM | inhibition | 8%
C[C@H]1CC[C@H](n2c3cnccc3c3cnc(Nc4ccc5c(n4)CCN(C(=O)CO)C5)nc32)CC1 | Phosphatidylinositol 4,5-bisphosphate 3-kinase catalytic subunit alpha isoform (PIK3CA, Homo sapiens, UniProt P42336, E545K) | cell-free assay | 1 µM | remaining signal | 100%
C=CC(=O)N1CCC([C@@H]2CCNc3c(C(N)=O)c(-c4ccc(Oc5ccccc5)cc4)nn32)CC1 | Phosphatidylinositol 4,5-bisphosphate 3-kinase catalytic subunit alpha isoform (PIK3CA, Homo sapiens, UniProt P42336, H1047Y) | enzyme activity, inhibitor | 1 µM | inhibition | 12%
